# An excerpt weighted towards active compounds, which were near 0.84% of everything screened.
# DDE Tn6 FP inh = DD(E)-Tn6 binding inhibition, primary FP screen; P02675; inhibition, % at 8.3 µM; Fibrin DD(E) TRITC-Tn6 fluorescence polarization displacement; AID 720509; actives 0.21% (n = 370,000);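 active = inhibition above a per-campaign cutoff: mean of compounds within control limits plus 3 SD, cut at about 15% in these data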;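 also: 0% = median of all compound wells on the plate and 100% = blocking peptide control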
# Target sequence (P02675 whole entry, looked up): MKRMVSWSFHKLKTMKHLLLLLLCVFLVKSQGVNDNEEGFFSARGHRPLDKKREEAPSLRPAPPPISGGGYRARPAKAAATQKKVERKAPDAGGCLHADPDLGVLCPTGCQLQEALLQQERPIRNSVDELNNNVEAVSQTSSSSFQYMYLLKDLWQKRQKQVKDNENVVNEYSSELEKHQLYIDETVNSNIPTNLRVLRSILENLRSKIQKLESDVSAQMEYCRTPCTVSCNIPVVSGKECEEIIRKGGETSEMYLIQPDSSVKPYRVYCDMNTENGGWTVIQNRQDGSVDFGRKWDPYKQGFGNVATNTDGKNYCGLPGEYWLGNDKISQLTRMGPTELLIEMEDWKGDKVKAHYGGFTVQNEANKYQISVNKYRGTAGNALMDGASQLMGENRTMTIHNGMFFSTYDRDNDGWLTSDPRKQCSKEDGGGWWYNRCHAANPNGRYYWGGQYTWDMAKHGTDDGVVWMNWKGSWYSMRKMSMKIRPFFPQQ
# MT1-MMP act inh = blocks activation of human MT1-MMP; GFP/RFP ratio change, % at 20 µM; HT1080 RFP-PRO-GFP cells, GFP/RFP ratio fluorescence, overnight; percent of plate control window, DMSO zero; actives 0.061% (n = 360,000);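 active = GFP/RFP ratio change of at least 30% with cell ATP level not reduced by more than half and red fluorescence within 50% of control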
#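 system = RFP-PRO-GFP reporter HT1080 cells | dosing = 20 µM single dose, 1% DMSO | timing = overnight cell settling, then overnight compound exposure, 37 °C, 5% CO2 | read-out basis = GFP/RFP fluorescence ratio | controls = DMSO and RFP-L50D-GFP cell wells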
# SKN-1 block = inhibitors of C. elegans SKN-1. C. elegans VP596 Pgst-4::GFP/RFP ratio, acrylamide-induced, 24 h. inhibition, % at 21.8 µM. actives 0.49% (n = 360,000). AID 624304;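 active = interference check ratio from 0.5 to 1.5 plus GFP to RFP signal ratio inhibition reaching or exceeding a fixed threshold, cut at about 30% in these data, passing the limit was not always enough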
# Tn7 DDE FP = DD(E)-Tn7 binding inhibition, primary FP screen; P02675; FP displacement of FITC-Tn7 peptide from fibrin DD(E); 0% = median of compound wells per plate; inhibition, % at 8.3 µM; actives 0.13% (n = 370,000); AID 720508;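 active = inhibition above the mean of compounds falling within the control limits plus 3 SD of them, cut at about 14% in these data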;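 also: 0% = plate median of compound wells and 100% = 10 µM Aha-Tn7 peptide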
#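 Assay system: Human fibrin DD(E) protein | Medium: Tris buffer with calcium and detergent, pH 7.8 | Reagent: 0.1 µM fluorescent Tn7 | Compound dosing: Single point at 8.3 µM | Times: 10 min preincubation, 3 h with tracer, room temperature | Detection: Fluorescence polarization of the labelled Tn7 tracer | Controls: Aha-Tn7 high control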
# DDE Tn7 confirm = confirmation of inhibitors of Tn7 binding to human fibrin DD(E); shares compounds with Tn7 DDE FP; FP displacement of TRITC-Tn7 peptide from DD(E); 0% set at plate's compound-well median; actives 5% (n = 460); inhibition, % at 8.3 µM;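 active = inhibition above the campaign cutoff, the mean of compounds within control limits plus 3 SD, cut at about 14% in these data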;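 also: 100% = median FP of high control wells holding Aha-Tn7 inhibitor peptide; displacers lower polarization since freed probe rises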
# DDE Tn7 FP ctr = counter-screen hit for Tn7 peptide-fibrin DD(E) binding disruption. inhibition, % at 8.3 µM. shares compounds with Tn7 DDE FP. AID 720633. actives 3% (n = 460). TRITC-Tn7 probe displacement, fluorescence polarization;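 active = inhibition above the cutoff, the mean of compounds lying between the control bounds plus 3 SD of those compounds, cut at about 17% in these data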;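 also: 0% = median of compound sample wells and 100% = excess unlabeled Aha-Tn7 peptide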
# Tn6 DDE ctr = counter-screen hit for Tn6 peptide-fibrin DD(E) binding disruption; shares compounds with DDE Tn6 FP inh; TRITC-Tn6 fluorescence polarization displacement; 0% = median of compound wells, not DMSO; inhibition, % at 8.3 µM; actives 2% (n = 680);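 active = inhibition above the mean of test compounds lying between the control limits plus 3 SD of those, cut at about 14% in these data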;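 also: 0% = median of compound wells and 100% = wells with Aha-Tn7 blocking peptide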
# DDE Tn6 confirm = DD(E)-Tn6 binding inhibition, FP confirmation; shares compounds with DDE Tn6 FP inh; FP displacement of TRITC-Tn6 peptide from DD(E); 0% = per-plate median of test wells; inhibition, % at 8.3 µM; actives 10% (n = 680); AID 720631;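 active = inhibition above the mean of compounds lying within the control limits plus 3 SD, cut at about 16% in these data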;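 also: 100% = high control wells holding a competing inhibitor peptide at 10 µM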
# An asterisk follows results filed as active; x = no result shown; + = active, no number.
SMILES,DDE Tn6 FP inh,MT1-MMP act inh,SKN-1 block,Tn7 DDE FP,DDE Tn7 confirm,DDE Tn7 FP ctr,others
COC(=O)c1ccc(CC2(C)C(=O)Nc3ccc(OC(F)(F)F)cc32)o1 (stereo not given),-4.7,1.2,16.1,-3.8,x,x,
COc1ccc(N(Cc2cc3cc(OC)ccc3[nH]c2=O)C(=O)c2cccnc2)cc1,20.9*,0.5,3.3,22.8*,-6.4,-11.2,Tn6 DDE ctr=-6.4;DDE Tn6 confirm=-11.2
COc1cccc2c1C(=O)c1c(O)c3c(c(O)c1C2=O)CC(O)(C(=O)CO)CC3OC1CC(N(C)C)C(O)C(C)O1 (stereo not given),+,-19.2,82.8,16.2*,-7.4,93.2*,Tn6 DDE ctr=-7.4;DDE Tn6 confirm=93.2*
O=C(CCl)NC(Cc1ccccc1)c1ccccc1 (stereo not given),5.1,1.7,-1.9,14.7*,-5.3,-7.3,
CC(=O)n1c2ccccc2c2ccccc21,9.0,4.3,22.5,13.9*,1.0,-7.2,
O=C(O)[C@@H]1[C@H]2C[C@H]3c4[nH]c5ccccc5c4CCN3C[C@@H]2CC[C@@H]1O,12.7,-23.2,26.5,-1.1,x,x,
CCNC(=O)C1CCCN(C(=O)Cc2cccs2)CC1 (stereo not given),17.6*,-0.2,2.2,14.5*,2.0,-2.7,Tn6 DDE ctr=2.0;DDE Tn6 confirm=-2.7
CC(C(=O)Nc1ccccc1-c1ccccc1)N1CCN(C(=O)c2ccccc2)CC1 (stereo not given),3.9,-3.0,-9.8,-3.0,x,x,
O=C(/C=C/c1ccco1)Nc1ccc(CN2CCOCC2)cc1,-7.4,0.9,14.2,-3.3,x,x,
O=C(CN1C(=O)NC2(CCCC2)C1=O)N1CCN(S(=O)(=O)c2ccccc2[N+](=O)[O-])CC1,4.2,-0.6,-9.0,-2.9,x,x,
CC(=O)N1CCN(c2ccc(NCc3cccc4ccccc34)cc2)CC1,0.5,2.4,-3.7,-7.6,x,x,
COc1ccc(C(=O)N2CCCCCC2)cc1OC1CCN(C(C)=O)CC1,-5.0,-0.7,-0.5,-6.1,x,x,
CCOC(=O)N1CCN(C(=O)C[C@H]2C[C@@]3(C(=O)OC)C(=C[C@H](C(C)(C)C)O[C@@H]3C)N(Cc3ccco3)C2=O)CC1,4.3,x,x,5.2,x,x,
CCOC(=O)C1CCN(CC(=O)N2CCc3ccccc32)CC1,5.5,0.8,4.3,13.8*,-2.7,-3.2,
COc1cccc(C(=O)N2CCCC(c3nc(-c4cccs4)no3)C2)c1 (stereo not given),6.8,-1.3,0.8,-4.7,x,x,
COc1ccc(-n2nnnc2CNC(=O)C2CC(=O)N(c3ccc(F)cc3)C2)cc1 (stereo not given),-0.9,14.5,9.4,14.3*,6.6,0.2,
COc1ccc(S(=O)(=O)N2CCN(CC(=O)NCCc3cccs3)CC2)cc1,4.8,-3.9,7.1,15.5*,-3.4,-7.1,
O=C(NCCC1=CCCCC1)c1ccc(-n2cncn2)c([N+](=O)[O-])c1,161.9*,-2.9,-10.1,24.1*,2.4,4.6,Tn6 DDE ctr=2.4;DDE Tn6 confirm=4.6
Cc1ccc(C(C)C)cc1NC(=O)Nc1ccc([N+](=O)[O-])cc1,-2.4,-16.1,19.6,-5.5,x,x,
C#CCN1CC(COc2ccccc2)Oc2cccc(Oc3ccc(OC)cc3)c2S1(=O)=O (stereo not given),-2.7,x,x,14.2*,-4.2,-10.2,
COc1ccc(CCNC(=O)CCCOc2cccc(C)c2C)cc1OC,-5.3,4.4,2.8,-4.3,x,x,
CC(C)(C)Nc1nc(Nc2ccc([N+](=O)[O-])cc2)nc(NC(C)(C)C)n1,1.1,-12.9,9.4,0.7,x,x,
C[C@H](CO)N1C[C@H](C)[C@@H](CN(C)S(C)(=O)=O)Oc2ccc(NC(=O)Nc3ccc(C(F)(F)F)cc3)cc2C1=O,-6.7,3.5,2.4,-5.7,x,x,
CCN(CC)S(=O)(=O)c1cccc(-c2nnc(SCc3ncc(-c4ccccc4)o3)n2C)c1,5.0,3.7,-0.4,14.8*,-3.5,-9.9,
Cc1cc(C(=O)NNc2c(Cl)cccc2Cl)no1,3.2,-0.3,-1.0,14.2*,2.3,-3.5,
SMILES,DDE Tn6 FP inh,MT1-MMP act inh,SKN-1 block,Tn7 DDE FP,DDE Tn7 confirm,DDE Tn7 FP ctr,others
O=C(COc1ccccc1)NC1CCSC1=O (stereo not given),-0.1,4.5,-1.3,4.4,x,x,
c1ccc(-c2nc(-n3ccnc3)nc(-n3ccnc3)n2)cc1,15.4*,-17.7,0.0,7.4,x,x,Tn6 DDE ctr=2.2;DDE Tn6 confirm=-2.6
Cc1ccc(CN2CCCC2(C)C(=O)NC(C)C)cc1 (stereo not given),3.4,-5.8,-14.5,13.9*,2.3,2.7,
COc1cccc2c1C(=O)c1c(O)c3c(c(O)c1C2=O)C[C@@](O)(C(C)=O)C[C@@H]3O[C@H]1C[C@H](N)[C@H](O)[C@H](C)O1,+,11.8,68.0,17.7*,-8.6,93.2*,Tn6 DDE ctr=-8.6;DDE Tn6 confirm=93.2*
O=C(c1cccc(F)c1)N1CCCC(c2nc(-c3cccs3)no2)C1 (stereo not given),0.0,x,x,15.3*,2.8,-1.7,
CCOC(=O)C1=C(COC(=O)c2cc([N+](=O)[O-])ccc2Cl)NC(=O)NC1C (stereo not given),8.8,1.1,7.1,3.0,x,x,
O=C(NNC(=O)c1ccccc1-n1cccc1)c1cncc(Br)c1,0.2,-3.4,-2.8,16.3*,6.7,1.6,
Nc1nnn(-c2ccccc2)c1-c1ccccc1,-7.1,6.5,-2.3,-1.0,x,x,
CC1Nc2ccccc2C(=O)N1NC(=O)c1ccc(Br)cc1 (stereo not given),0.6,3.2,9.8,-2.0,x,x,
CCCCNC(=O)C1CCN(S(=O)(=O)c2ccc3c(c2)CC(C)N3C(=O)C2CC2)CC1 (stereo not given),102.7*,-1.3,3.8,-5.2,x,x,Tn6 DDE ctr=1.1;DDE Tn6 confirm=2.0
Cn1c(CN2CCCCC2)nc2cc(NC(=O)c3ccc(F)cc3)ccc21,-0.9,8.8,0.2,15.4*,2.0,1.7,
CN(CC(=O)Nc1ccccc1C(=O)NC1CC1)Cc1ccc(N(C)C)cc1,39.8*,0.9,8.4,18.2*,-5.6,-9.9,Tn6 DDE ctr=-5.6;DDE Tn6 confirm=-9.9
O=C(Cn1cnc2ccccc2c1=O)N1CCN(Cc2ccc(F)cc2)CC1,4.3,x,x,4.1,x,x,
O=C(Nc1nc2ccccc2s1)c1cc(-c2ccco2)nc2ccccc12,-0.8,-6.3,4.6,-1.7,x,x,
O=C1NCCC12C(=O)Nc1ccccc12 (stereo not given),0.3,4.3,15.9,-5.5,x,x,

# Compound activity deposited in PubChem by several laboratories.
